Usually apparent Kd stands for a dissociation constant that holds for the conditions of the assay.

In this series the test system is MS2 coat protein. The experiment in a line: apparent Kd, MS2 coat protein; higher = weaker binding; RNA-MaP array. The method in brief:
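Incubations were done at room temperature with fluorescently labeled MS2 coat protein at 1.5 nM to 3 μM and designed RNAs transcribed on an Illumina sequencing chip from sequenced DNA templates, with or without input ligand. Apparent Kd is the median of binding curves fitted for each cluster. Designs with fewer than 10 measured clusters were excluded.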

Where [1] appears, read: designed as: OFF switch for flavin mononucleotide, no ligand.
The mark [2] stands for this setting: designed as: ON switch for flavin mononucleotide, no ligand.
[3] abbreviates: ligand present: flavin mononucleotide, designed as: ON switch for flavin mononucleotide.
Where [4] appears, read: ligand present: flavin mononucleotide, designed as: OFF switch for flavin mononucleotide.
Setting [5] is: designed as: OFF switch for theophylline, no ligand.
The mark [6] stands for this setting: ligand present: theophylline, designed as: OFF switch for theophylline.

As to “AGAAAUACAUGAGGAUCACCCAUGUGCAUCCUGACUAGUUGACAGGAUAUCAGUCUUACCUGGGCUGAGAAGGGUCCGCGUAGC”, the “apparent Kd” value under setting [1] is 19.8 nM. Consider “CAAGUAGUGGCAUUAACAUGAGGAUCACCCAUGUUGUGCGUCAGAAGGGCUCUAAUGGAUAACCAGCAGGAUAUGAUUUUCAUC”, for which the “apparent Kd” value was found to be 6.92 nM under setting [2] and 6.89 nM under setting [3].

“UUGAUCUGACGAGGAUAUAUCAUAACACCUUUGAUAGAAGGCGUGAUCGACAUGAGGAUCACCCAUGUGCGUGACUUUGGUAGU”: the “apparent Kd” value was 11.6 nM under setting [2] and 10.8 nM under setting [3]. For “CCAGGGCUCGAGAAGGCCCGCGCGGUUCAGUACGUAGGUACAUGAGGAUCACCCAUGUCGGAUUGGGAGGAUAUCGAUUCUUGU”, the “apparent Kd” value is 335 nM under setting [2] and 80.1 nM under setting [3]. As to “GUUAAAGAACGAGGAUAUAUUUGGUGAGGAGUACACAUGAGGAUCACCCAUGUCCAUCCUAUUCCAUAGAAGGCGUAGAGUUUU”, the “apparent Kd” value under setting [2] is 6.71 nM and the “apparent Kd” value under setting [3] came out at 6.95 nM. The matching figures for “GAAUGAAUACAAGGAUAUCCCACAUGAGGAUCACCCAUGUAAAUACAAAUGUAAUACGUUGCUAAGGAGAAGGUGUAGAACAAA”: 113 nM and 28.9 nM. On to “UUAUUGGUAGGAUAUACAUGAGGAUCACCCAUGUGUCACGCAAAUUAGUAUGUCAAAUGUAGAAGGACCAAAUA”, for which the “apparent Kd” value came out at 20.5 nM under setting [1] and 30.2 nM under setting [4]. For “UAUCUACUAUGAGGAUAUCGACAAUGGAUGAACAUGAGGAUCACCCAUGUAACUCAUGGUCCCUUCGAGAAGGCAUGCUAUAAC”, in that order: 55 nM and 59.5 nM.

Take “GUACACAUGAGGAUCACCCAUGUACUGGUACGAGGACCGGUACGGCCGCCACUCGCCGAGAUUCAUAACACAUCAGAAAGCUCAC”: the “apparent Kd” value reads like this: (designed as: ON switch for tryptophan, no ligand) 17.6 nM; (ligand present: tryptophan, designed as: ON switch for tryptophan) 15.6 nM. In the case of “GCGCGGCGUGAAGGAUAUGGUUCAGUACAUGAGGAUCACCCAUGUCAGACAGCAUCGGGGCCGUCCCAGAAGGUCACACGUUUU”, the “apparent Kd” value reads like this: under setting [2], 9.14 nM; under setting [3], 7.36 nM.

With “CAAUGAACAUGAGGAUCACCCAUGUAGUAAUGCGAGAAAACGAAGGAUAUAGCGAUACUACAUAGCAAGAAGGUCGCAAACAUA”, the “apparent Kd” value worked out at 40.4 nM under setting [2] and 30.7 nM under setting [3]. Take “GACAGAAAGUCAGGAUAUGAACGGUCAUGACAUGAGGAUCACCCAUGUUUCUUGUGCACCCUGCGUCAGAAGGGACUAGUGAGG”: the “apparent Kd” value reads like this: under setting [2], 19.3 nM; under setting [3], 12.8 nM. As to “UAGAUAUGAGGAUAUACAUGAGGAUCACCCAUGUGGUUAUCAAACGACAUGACAUUUAGUAGAAGGCAAACAUC”, the “apparent Kd” value was found to be 23.5 nM under setting [1] and 21 nM under setting [4]. For “CACUGGUACGAGAAGGCACCUGAAGUUGAGAAGUGAGGAUAUCGAAAUAAACACAUGAGGAUCACCCAUGUGAUCCAAGGACGA”, in that order: 121 nM and 91.6 nM. Take “GCAGUUGGUCUCUCACAUGAGGAUCACCCAUGUUCUUAGUUUCAGGAUAUAUGAGCGAAUUGCGGAUAGAAGGGAAACAGUCAC”: the “apparent Kd” value reads like this: under setting [1], 41.6 nM; under setting [4], 49.7 nM. The matching figures for “CACCUCCAAGGAUAUACAUGAGGAUCACCCAUGUGGAUAACCUGGGCGCGCCGAGCAAGUAGAAGGUGGAUUGG”: 10.9 nM and 14.7 nM. As for “GCUUGACAUGAGGAUCACCCAUGUAAAUGAGAGACAGGAUAUACGAGACACGUAGGGUAGGUAGAAGGGUCGACUG”, the “apparent Kd” value was 15.1 nM under setting [2] and 9.69 nM under setting [3]. Take “UAGCCUCUUAGAGGAUAUUCAUAAGCACGCAAUGAAGAAGGCUAGGACAAGUGGGACAUGAGGAUCACCCAUGUGGGAAUAUGU”: the “apparent Kd” value runs as follows: under setting [1], 43.3 nM; under setting [4], 36.8 nM. With “CAUGCGGCUAGUGAGCGUGGUGAGUAAAGGCGAGGACCGGUACGGCCGCCACUCGAGGCAAGACAUGAGGAUCACCCAUGUUGUA”, the “apparent Kd” value reads like this: (designed as: OFF switch for tryptophan, no ligand) 15.1 nM; (ligand present: tryptophan, designed as: OFF switch for tryptophan) 12.9 nM.

For the sequence “GUUAGUUGUGAGGAUAUUCAGAGAUCUCGAUCAGAAGAAGGCACUACAUGAGGAUCACCCAUGUAGAUUCUUAU”, the “apparent Kd” value reads like this: under setting [1], 5.25 nM; under setting [4], 8.88 nM.

Regarding “ACGGGACAUGAGGAUCACCCAUGUUAGGAUAUACGAACUUCGCCGAACGUGACCAAUUGUAGAAGGAACUUGGU”, the “apparent Kd” value reads like this: under setting [1], 17.2 nM; under setting [4], 14 nM. For “UGAACCGGAAAGAAGGCCUUGCUUUAACGUACAGGAGGAUAUUUCCUAUUUGUGAGCCUUGACAUGAGGAUCACCCAUGUAUCG”, the “apparent Kd” value by setting is: under setting [1], 479 nM; under setting [4], 116 nM. For “GGUUAACAUGAGGAUCACCCAUGUAAGGAUAUCGGGCUGUCCAGGCGAUAGUACACGUCGAGAAGGUACGCGGU”, in that order: 10.8 nM and 12.2 nM. For the sequence “UCAGUGUCAGGAUAUUCUAACGAGGGUAGUGCGCCCUUUGUGAAGAAGGGACAUGAGGAUCACCCAUGUACUUG”, the “apparent Kd” value came out at 51.2 nM under setting [1] and 125 nM under setting [4]. As to “CAUAGCAAAAGUGAUACCAGAGUUCGAGGGAACAUGAGGAUCACCCAUGUGCUUGUACAACUCCCUUGGCAGCACAGAGCAAUUA”, the “apparent Kd” value by setting is: (designed as: ON switch for theophylline, no ligand) 23.1 nM; (ligand present: theophylline, designed as: ON switch for theophylline) 10.3 nM. Turning to “GAGAGGGCUUGAGGAUAUCUUCACUCCGACAUGAGGAUCACCCAUGUAUUCCGUUGAUCGUUGGGAGAGAAGGCAACUUUGUAA”, the “apparent Kd” value by setting is: under setting [1], 58 nM; under setting [4], 54 nM. For the sequence “CGUCCCUAGCAGAAGGUUCUUUGGGCUGCAGUGAAAGGAUAUGCCAGCACAUGAGGAUCACCCAUGUCUGUCGGAUGCACCAGA”, the “apparent Kd” value by setting is: under setting [2], 63.9 nM; under setting [3], 47 nM. For “UGGAUUCGACAAGGAUAUGGUAGUCAUAGCACAUGAGGAUCACCCAUGUUAAAGCAAAACAAAGUCCAGAAGGUGUAAGUACGG”, the “apparent Kd” value is 11.7 nM under setting [2] and 9.43 nM under setting [3]. As for “UUUAGACCUCAACAUGAGGAUCACCCAUGUAAAUCUCUAUCGAGAAGGAAGGAAGGAACCUUGUCUUAGGAUAUCGACAAUUUC”, the “apparent Kd” value was 101 nM under setting [2] and 71.7 nM under setting [3]. For “CGUGCAUGCUAGUAGGAUAUCCCGCAUGAAACAUGAGGAUCACCCAUGUAGAAGAUCUAUGAUCGGGAGAAGGACUCGUGAGAAAC”, in that order: 34.6 nM and 12.1 nM. With “AUGCACUCAGUCAGGAUAUGCAACUUAUAAUACAGGCAGAAGGGACAUGAGGAUCACCCAUGUGGCCGGUAAGA”, the “apparent Kd” value reads like this: under setting [1], 9.13 nM; under setting [4], 39.1 nM. As to “UGGAAGUAAGGAUAUCCGCGCGCGGGUUUUGCGCACGCACUGGAGAAGGUACAUGAGGAUCACCCAUGUUCGUC”, the “apparent Kd” value reads like this: under setting [1], 9.85 nM; under setting [4], 9.59 nM. Regarding “AUAAACUAACAUGAGGAUCACCCAUGUAUGGAGAAAAUACCUAGAAGGAGGAUAUUUACAACAUCCAAGGAUAUAGGAGCCUCA”, the “apparent Kd” value under setting [2] is 68.1 nM and the “apparent Kd” value under setting [3] worked out at 42.4 nM. On to “GGGGGUUGGACAGGAUAUAGAGGUCUCGUGUGGAGAUGCACAACGACAUGAGGAUCACCCAUGUGCUAGAAGGGUCUGCGAUAG”, for which the “apparent Kd” value by setting is: under setting [2], 19.3 nM; under setting [3], 16.1 nM. For “AUGGUCUCUUAAGGAUAUAGCUAUACAGAGCGCACGUAGGUUAAAUACAUGAGGAUCACCCAUGUCUAGAAGGUAAGUACCGGA”, in that order: 11.6 nM and 11.1 nM. As to “AUGUGAUAGGAGAAGGGCUGUCCAUGGACAUCACAGUACAUCCACAUGAGGAUCACCCAUGUUAAGCAGGAUAUCCUGUCGUGU”, the “apparent Kd” value is, setting by setting: under setting [1], 27.2 nM; under setting [4], 58.9 nM. For “GCAAGAGAGCAGAAGGUUGAGGGCGUUCCCGUUUACAUGAGGAUCACCCAUGUUGCUAACAUGUCAAAGGAUAUGCCUAACGCU”, in that order: 70.8 nM and 63.8 nM. With “ACGGUAGUACAUGAGGAUCACCCAUGUGGUUUUCUAAGAGGAUAGGAUAUACGUCCAAGCGGCAGGUAGAAGGAUCGAGUUUGC”, the “apparent Kd” value under setting [1] was 41.7 nM and the “apparent Kd” value under setting [4] is 34 nM. “CAUUUCUUCACAGGAUAUGCCGUACAUGAGGAUCACCCAUGUGGGUGGGCGUAGCACUGUAGUGCGCAGAAGGGUGGAUCCGAC”: the “apparent Kd” value was 113 nM under setting [1] and 79.2 nM under setting [4].

Turning to “AGAACUUUGGUGGAUACCAGCUUCUGGCCAUCCUUCAAAUACAUGAGGAUCACCCAUGUUAGCCCUUGGCAGCCAACAUAGACUG”, the “apparent Kd” value turned out to be 22.4 nM under setting [5] and 222 nM under setting [6].

For “AAACACAACCAGAAGGCCAAAACAUGAGGAUCACCCAUGUAGAUAAGAAGAGUAAGCACUGUCAUGGAGGAUAUGGGUCAAAAC”, the “apparent Kd” value under setting [2] is 20.8 nM and the “apparent Kd” value under setting [3] came to 7.12 nM.

In the case of “GACGCUGCAGGAUAUACUACGAGACUCACCCACAUUAUAUGACAUGAGGAUCACCCAUGUAGAAGGGCAAUGUG”, the “apparent Kd” value under setting [1] amounted to 10.4 nM and the “apparent Kd” value under setting [4] amounted to 12.6 nM. Consider “UUCCACCUAAAGCGUUGCCCUCGUGAUGAUACCAGUUUCAGCGGUAACCCUUGGCAGCAUCGGACAUGAGGAUCACCCAUGUGGA”, for which the “apparent Kd” value came out at 106 nM under setting [5] and 213 nM under setting [6]. Regarding “GCCGUUCGAGAGAAGGUUGUACGCGCCACGCGCACAUGAGGAUCACCCAUGUCCUCCAAACUCACAAAGGAUAUCUUAAGAACA”, the “apparent Kd” value reads like this: under setting [1], 415 nM; under setting [4], 508 nM. For “ACAUGAGGAUCACCCAUGUACAUUUAUACUGGGAGACUAUCGUAGGAUAUAUGAACAAGCAUUCUAUAGAAGGACGAAAAGAUC”, in that order: 59.4 nM and 40.4 nM.

As to “CCAGUGGGUGGAGGAUAUGAUGACAAACUGUGUUCAGAAGGCCACCUCAAGACACGAACAUGAGGAUCACCCAUGUCCCAACCU”, the “apparent Kd” value is 227 nM under setting [2] and 15.8 nM under setting [3].

“AUUUCUUCGGUCAGGAUAUCUAGUGUAACGCGGUCAGAGAAGGGACAUGAGGAUCACCCAUGUGUGACUCUCUG”: the “apparent Kd” value worked out at 5.77 nM under setting [1] and 5.9 nM under setting [4].
